pEC50, pIC50: −log10 of the molar value.
Key:
[1] = system: Human alphaherpesvirus 3; assay: Antiviral activity against thymidine kinase deficient Varicella-Zoster virus 07-1 infected in HEL cells assessed as reduction in virus plaque formation; format: functional, cell-based
Outline: (§1)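 Confluent HEL fibroblast cultures were infected with VZV at an input of 100 PFU and incubated with varying compound concentrations. Plaques were counted once plaque formation was complete in untreated infected controls.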

[2] = system: HMEC-1; assay: Anti-proliferative activity against HMEC1 cells by coulter counter method; format: ADME, cell-based, Homo sapiens
Outline: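 HMEC-1 cells at 300,000–500,000 cells/mL, mixed 1:1 by volume with serial dilutions of test compound, incubated at 37 °C. Cell number counted by Coulter counter.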

[3] = (§2) Cytotoxicity against HEL cells infected with Cytomegalovirus assessed as alteration in cell morphology by microscopic method; format: cell-based; conditions: human, HEL cells infected with Cytomegalovirus
Outline: (§3)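 In the HEL cultures used for the antiviral assays, cell morphology was examined microscopically across varying compound concentrations. MCC is the minimum concentration causing a microscopically detectable alteration of cell morphology.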

[4] = system: HeLa; assay: Anti-proliferative activity against human HeLa cells measured after 4 days by coulter counter method; format: ADME, cell-based
Outline: (§4)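 Cells at 300,000–500,000 cells/mL, combined 1:1 by volume with compound dilutions, incubated at 37 °C: L1210 for two days, CEM for three days, HeLa for four days. Cells counted by Coulter counter.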

[5] = system: HEL; assay: Cytotoxicity against HEL cells infected with Cytomegalovirus assessed as growth inhibition; format: cell-based; conditions: human
[6] = system: Cytomegalovirus; assay: Antiviral activity against Cytomegalovirus Davis infected in HEL cells assessed as reduction in virus plaque formation; format: functional, cell-based
Outline: (§5)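 Confluent HEL fibroblast cultures infected with 100 PFU of HCMV and kept with varying compound concentrations. Plaques scored once plaque formation was complete in untreated infected controls.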

[7] = system: L1210; assay: Anti-proliferative activity against mouse L1210 cells measured after 48 hrs by coulter counter method; format: ADME, cell-based; outline: as §4
[8] = (§6) Cytotoxicity against HEL cells infected with Varicella-Zoster virus assessed as growth inhibition; format: cell-based; conditions: human, HEL cells infected with Varicella-Zoster virus
[9] = system: CCRF-CEM; assay: Anti-proliferative activity against human CEM cells measured after 72 hrs by coulter counter method; format: ADME, cell-based; outline: as §4
[10] = system: Human alphaherpesvirus 3; assay: Antiviral activity against thymidine kinase expressing Varicella-Zoster virus OKA infected in HEL cells assessed as reduction in virus plaque formation; format: functional, cell-based, strain Oka vaccine; outline: as §1
[11] = (§7) Cytotoxicity against HEL cells infected with Varicella-Zoster virus assessed as alteration in cell morphology by microscopic method; format: cell-based; conditions: human, HEL cells infected with Varicella-Zoster virus; outline: as §3
[12] = system: Cytomegalovirus; assay: Antiviral activity against Cytomegalovirus AD169 infected in HEL cells assessed as reduction in virus plaque formation; format: functional, cell-based; outline: as §5
[13] = system: HEL; assay: as §2; format: cell-based; conditions: human, hel; outline: as §3
[14] = system: HEL; assay: as §6; format: cell-based; conditions: human, hel
[15] = system: Human alphaherpesvirus 3; assay: Potency index, ratio of acyclovir EC50 to compound EC50 for thymidine kinase deficient Varicella-Zoster virus 07-1 infected in HEL cells assessed as reduction in virus plaque formation; format: functional
[16] = system: HEL; assay: as §7; format: cell-based; conditions: human, hel; outline: as §3
[17] = system: Human alphaherpesvirus 1; assay: Antiviral activity against thymidine kinase-deficient acyclovir-resistant Herpes simplex virus 1 KOS infected in HEL cells assessed as reduction in virus-induced cytopathogenicity; format: functional, cell-based; conditions: Human alphaherpesvirus 1, KOS
Outline: (§8)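 Confluent HEL fibroblast monolayers were infected with 100 CCID50 of virus and incubated with varying concentrations of compound. Cytopathicity was scored once it was complete in untreated infected controls.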

[18] = system: Human alphaherpesvirus 1; assay: Antiviral activity against Herpes simplex virus 1 KOS infected in HEL cells assessed as reduction in virus-induced cytopathogenicity; format: functional, cell-based; conditions: Human alphaherpesvirus 1, KOS; outline: as §8
[19] = Cytotoxicity against virus infected HEL cells assessed as alteration in cell morphology by microscopic method; format: cell-based; conditions: human; outline: as §3
[20] = system: Human alphaherpesvirus 2; assay: Antiviral activity against Herpes simplex virus 2 G infected in HEL cells assessed as reduction in virus-induced cytopathogenicity; format: functional, cell-based; conditions: Human alphaherpesvirus 2, strain G
[21] = system: Human adenovirus 2; assay: Antiviral activity against Human adenovirus 2 infected in HEL cells assessed as reduction in virus-induced cytopathogenicity; format: functional, cell-based; conditions: Human mastadenovirus C; outline: as §8
[22] = system: HeLa; assay: Anti-proliferative activity against human HeLa cells measured after 72 hrs by coulter counter method; format: ADME, cell-based
[23] = Human alphaherpesvirus 3, 07-1, HEL
[24] = Human betaherpesvirus 5, Davis, HEL
[25] = Human alphaherpesvirus 3, strain Oka vaccine, HEL
[26] = Human betaherpesvirus 5, AD169, HEL

Row | SMILES | pEC50 [1, 23] | MCC [3] | CC50 [5] | pEC50 [6] | pIC50 ([7]; Mus musculus, L1210, 48 h) | pIC50 ([9]; Homo sapiens, CCRF-CEM, 72 h) | MCC [11] | pEC50 [6, 24] | CC50 [14] | pEC50 [10, 25] | pEC50 [12, 26] | MCC [19] | other results
1 | CCOP(=O)(OCC)C1CC(Cn2c(=O)n(Cc3ccccc3)c(=O)c3ccccc32)ON1Cc1ccccc1 (mixture of isomers; cis) | 4.88 | 100 µM | 9 µM | 5.19 | 4.74 | 5.00 | 100 µM | – | – | – | – | – | pIC50 ([2]; Homo sapiens, HMEC-1): 4.55; pIC50 ([4]; hela): 4.48; CC50 [8]: 9 µM; pEC50 [10]: 5.14; pEC50 [12]: ≤ 5.52
2 | CCOP(=O)(OCC)C1CC(Cn2c(=O)n(Cc3cccc(F)c3)c(=O)c3ccccc32)ON1Cc1ccccc1 (mixture of isomers; trans) | – | – | 20.8 µM | 5.05 | – | – | – | – | – | – | – | – | pEC50 [1]: 4.70; pIC50 ([2]; hmec-1): 4.55; MCC [13]: 100 µM; pIC50 ([4]; hela): 4.20; pIC50 ([7]; l1210): 4.77; pIC50 ([9]; ccrf-cem): 4.77; pEC50 [12]: 5.00
3 | CCOP(=O)(OCC)C1CC(Cn2c(=O)n(Cc3ccccc3F)c(=O)c3ccccc32)ON1Cc1ccccc1 (stereo unspecified) | 5.29 | 100 µM | 11.8 µM | – | 4.77 | 4.70 | 100 µM | ≤ 5.19 | 11.8 µM | 5.33 | 5.05 | – | pIC50 ([2]; Homo sapiens, HMEC-1): 4.64; pIC50 ([4]; Homo sapiens, HeLa, 96 h): 4.77; Ratio EC50 [15]: 10 - 14
4 | CCOP(=O)(OCC)C1CC(Cn2c(=O)n(Cc3cccc(F)c3)c(=O)c3ccccc32)ON1Cc1ccccc1 (mixture of isomers; cis) | < 4.70 | – | – | < 4.70 | – | – | 100 µM | – | – | < 4.70 | – | – | pIC50 ([2]; hmec-1): 3.69; MCC [13]: 20 µM; pIC50 ([4]; Homo sapiens, HeLa, 96 h): 4.14; pIC50 ([7]; l1210): 4.05; pIC50 ([9]; ccrf-cem): 4.31; pEC50 [12]: < 4.70
5 | CCOP(=O)(OCC)C1CC(Cn2c(=O)n(Cc3ccc(F)cc3)c(=O)c3ccccc32)ON1Cc1ccccc1 (mixture of isomers; cis) | < 5.40 | – | – | < 5.40 | 4.72 | 4.77 | – | – | – | < 5.40 | < 5.40 | – | pIC50 ([2]; Homo sapiens, HMEC-1): 4.57; MCC [13]: 20 µM; pIC50 ([4]; Homo sapiens, HeLa, 96 h): 4.77; MCC [16]: 20 µM
6 | CCOP(=O)(OCC)[C@@H]1C[C@@H](Cn2c(=O)n(C(=O)c3ccc(F)cc3)c(=O)c3ccccc32)ON1C (relative stereo) | 4.97 | 100 µM | – | – | < 3.60 | – | ≥ 100 µM | < 4.70 | 14.7 µM | 5.16 | < 4.70 | ≥ 100 µM | pEC50 [17]: 5.05; pEC50 [18]: 4.41; pEC50 [20]: 4.92; pEC50 [21]: 4.76
7 | CCOP(=O)(OCC)C1CC(Cn2c(=O)n(Cc3ccc(F)cc3)c(=O)c3ccccc32)ON1Cc1ccccc1 (mixture of isomers; trans) | – | – | 6.6 µM | 5.05 | – | – | – | – | 6.6 µM | – | – | – | pEC50 [1]: 5.44; pIC50 ([2]; hmec-1): 4.59; MCC [13]: 100 µM; pIC50 ([4]; hela): 4.74; Ratio EC50 [15]: 10 - 14; pIC50 ([9]; ccrf-cem): 4.89; pEC50 [10]: 5.52; MCC [16]: 100 µM; pEC50 [12]: ≤ 5.19
8 | CCOP(=O)(OCC)[C@H]1C[C@@H](Cn2c(=O)n(C(=O)c3ccccc3)c(=O)c3ccccc32)ON1C | 4.96 | 100 µM | – | – | < 3.70 | 4.13 | > 100 µM | < 4.00 | – | 5.11 | < 4.00 | – | pIC50 [22]: < 3.70
9 | Nc1nc(O)c2ncn(COC(CO)CO)c2n1 [GANCICLOVIR] | – | > 350 µM | > 350 µM | – | – | – | – | 5.19 | – | – | 4.83 | > 100 µM | pEC50 [20]: 7.26
10 | Nc1ccn([C@H]2CC[C@@H](CO)O2)c(=O)n1 [ZALCITABINE] | – | – | – | – | – | – | – | – | – | – | – | > 250 µM | pEC50 [21]: 5.14
11 | O=c1[nH]c(=O)n([C@H]2C[C@H](O)[C@@H](CO)O2)cc1/C=C/Br [BRIVUDINE] | 4.64 | – | – | – | – | – | > 300 µM | – | 300 µM | 8.30 | – | > 250 µM | pEC50 [20]: 3.84
12 | Nc1ccn(C[C@@H](CO)OCP(=O)(O)O)c(=O)n1 [CIDOFOVIR] | – | > 300 µM | > 300 µM | – | – | – | – | 6.09 | – | – | 5.84 | > 250 µM | pEC50 [17]: 5.42; pEC50 [18]: 5.70; pEC50 [20]: 5.70; pEC50 [21]: 5.00
13 | CCOP(=O)(OCC)[C@H]1C[C@@H](Cn2ccc(=O)n(C(=O)c3ccccc3)c2=O)ON1C | 4.05 | 100 µM | – | – | < 3.70 | < 3.70 | > 100 µM | < 4.00 | – | 4.18 | < 4.00 | – | pIC50 [22]: < 3.70
14 | Cc1cn([C@H]2C[C@H](F)[C@@H](CO)O2)c(=O)[nH]c1=O [ALOVUDINE] | – | – | – | – | – | – | – | – | – | – | – | > 250 µM | pEC50 [21]: 5.00
15 | CCOP(=O)(OCC)[C@@H]1C[C@@H](Cn2c(=O)n(C(=O)c3ccccc3)c(=O)c3ccccc32)ON1C | 4.86 | 100 µM | – | – | ≤ 3.80 | 4.15 | ≥ 100 µM | < 4.00 | > 100 µM | 5.12 | < 4.00 | – | pIC50 [22]: 4.02
16 | CCOP(=O)(OCC)[C@@H]1C[C@@H](Cn2ccc(=O)n(C(=O)c3ccccc3)c2=O)ON1C | < 4.00 | 100 µM | – | – | < 3.70 | < 3.70 | > 100 µM | < 4.00 | – | 4.08 | < 4.00 | – | pIC50 [22]: < 3.70

Source: ChEMBL document CHEMBL3994569, “Synthesis, anti-varicella-zoster virus and anti-cytomegalovirus activity of quinazoline-2,4-diones containing isoxazolidine and phosphonate substructures” (Eur J Med Chem, 2017)
